# Data reported in ChEMBL document CHEMBL3098105, “7,7'-Diazaindirubin--a small molecule inhibitor of casein kinase 2 in vitro and in cells” (Bioorg Med Chem, 2014).
# The source made the active and inactive calls. The rule behind the calls is not given here.
# Assays:
# [1] = molecular target: MAP kinase-activated protein kinase 2 (Homo sapiens) (UniProt P49137); assay: Inhibition of human MAPKAP-K2 assessed as residual activity at 1 uM relative to control
# [2] = molecular target: Focal adhesion kinase 1 (Homo sapiens) (UniProt Q05397); assay: Inhibition of human FAK assessed as residual activity at 1 uM relative to control
# Sequence of Focal adhesion kinase 1 (Homo sapiens) (Q05397 2-1052 limits assumed): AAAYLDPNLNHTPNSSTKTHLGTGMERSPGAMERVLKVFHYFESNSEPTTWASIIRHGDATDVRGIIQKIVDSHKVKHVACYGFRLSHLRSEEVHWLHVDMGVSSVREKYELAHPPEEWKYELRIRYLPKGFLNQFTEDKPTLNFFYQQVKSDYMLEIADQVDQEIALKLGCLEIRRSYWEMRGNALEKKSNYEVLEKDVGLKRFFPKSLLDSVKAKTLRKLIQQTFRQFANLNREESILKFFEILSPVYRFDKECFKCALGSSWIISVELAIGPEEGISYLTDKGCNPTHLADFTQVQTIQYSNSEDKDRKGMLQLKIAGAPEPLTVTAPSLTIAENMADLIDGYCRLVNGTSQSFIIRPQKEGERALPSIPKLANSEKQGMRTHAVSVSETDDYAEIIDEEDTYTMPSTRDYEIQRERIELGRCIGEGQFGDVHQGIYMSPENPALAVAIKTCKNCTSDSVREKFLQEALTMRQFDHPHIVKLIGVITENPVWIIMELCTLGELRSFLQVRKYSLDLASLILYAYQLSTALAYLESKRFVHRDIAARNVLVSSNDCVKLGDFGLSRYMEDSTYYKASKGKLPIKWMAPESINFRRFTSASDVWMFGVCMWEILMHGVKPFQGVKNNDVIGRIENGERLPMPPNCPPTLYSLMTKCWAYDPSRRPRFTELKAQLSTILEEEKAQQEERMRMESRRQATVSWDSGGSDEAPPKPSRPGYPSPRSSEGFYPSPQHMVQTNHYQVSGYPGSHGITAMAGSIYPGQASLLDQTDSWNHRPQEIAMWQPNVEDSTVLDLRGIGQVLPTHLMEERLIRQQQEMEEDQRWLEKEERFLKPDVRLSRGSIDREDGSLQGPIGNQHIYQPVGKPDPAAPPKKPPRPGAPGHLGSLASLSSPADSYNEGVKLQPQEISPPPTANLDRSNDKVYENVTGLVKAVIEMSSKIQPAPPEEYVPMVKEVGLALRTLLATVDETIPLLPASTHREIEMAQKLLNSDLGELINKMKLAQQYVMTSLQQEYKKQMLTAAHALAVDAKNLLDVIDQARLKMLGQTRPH
# [3] = molecular target: Mast/stem cell growth factor receptor Kit (Homo sapiens) (UniProt P10721); assay: Inhibition of KIT (unknown origin) assessed as residual activity at 1 uM relative to control
# [4] = molecular target: Tyrosine-protein kinase Blk (Mus musculus) (UniProt P16277); assay: Inhibition of mouse Blk assessed as residual activity at 1 uM relative to control
# [5] = molecular target: Tyrosine-protein kinase CSK (Homo sapiens) (UniProt P41240); assay: Inhibition of human CSK assessed as residual activity at 1 uM relative to control
# [6] = molecular target: Insulin receptor-related protein (Homo sapiens) (UniProt P14616); assay: Inhibition of human IRR assessed as residual activity at 1 uM relative to control
# [7] = molecular target: Calcium/calmodulin-dependent protein kinase type II subunit delta (Homo sapiens) (UniProt Q13557); assay: Inhibition of human CaMK2delta assessed as residual activity at 1 uM relative to control
# [8] = molecular target: Receptor-type tyrosine-protein kinase FLT3 (Homo sapiens) (UniProt P36888); assay: Inhibition of FLT3 (unknown origin) assessed as residual activity at 1 uM relative to control
# [9] = molecular target: Receptor tyrosine-protein kinase erbB-2 (Homo sapiens) (UniProt P04626); assay: Inhibition of ERBB2 (unknown origin) assessed as residual activity at 1 uM relative to control
# Sequence of Receptor tyrosine-protein kinase erbB-2 (Homo sapiens) (P04626 whole entry): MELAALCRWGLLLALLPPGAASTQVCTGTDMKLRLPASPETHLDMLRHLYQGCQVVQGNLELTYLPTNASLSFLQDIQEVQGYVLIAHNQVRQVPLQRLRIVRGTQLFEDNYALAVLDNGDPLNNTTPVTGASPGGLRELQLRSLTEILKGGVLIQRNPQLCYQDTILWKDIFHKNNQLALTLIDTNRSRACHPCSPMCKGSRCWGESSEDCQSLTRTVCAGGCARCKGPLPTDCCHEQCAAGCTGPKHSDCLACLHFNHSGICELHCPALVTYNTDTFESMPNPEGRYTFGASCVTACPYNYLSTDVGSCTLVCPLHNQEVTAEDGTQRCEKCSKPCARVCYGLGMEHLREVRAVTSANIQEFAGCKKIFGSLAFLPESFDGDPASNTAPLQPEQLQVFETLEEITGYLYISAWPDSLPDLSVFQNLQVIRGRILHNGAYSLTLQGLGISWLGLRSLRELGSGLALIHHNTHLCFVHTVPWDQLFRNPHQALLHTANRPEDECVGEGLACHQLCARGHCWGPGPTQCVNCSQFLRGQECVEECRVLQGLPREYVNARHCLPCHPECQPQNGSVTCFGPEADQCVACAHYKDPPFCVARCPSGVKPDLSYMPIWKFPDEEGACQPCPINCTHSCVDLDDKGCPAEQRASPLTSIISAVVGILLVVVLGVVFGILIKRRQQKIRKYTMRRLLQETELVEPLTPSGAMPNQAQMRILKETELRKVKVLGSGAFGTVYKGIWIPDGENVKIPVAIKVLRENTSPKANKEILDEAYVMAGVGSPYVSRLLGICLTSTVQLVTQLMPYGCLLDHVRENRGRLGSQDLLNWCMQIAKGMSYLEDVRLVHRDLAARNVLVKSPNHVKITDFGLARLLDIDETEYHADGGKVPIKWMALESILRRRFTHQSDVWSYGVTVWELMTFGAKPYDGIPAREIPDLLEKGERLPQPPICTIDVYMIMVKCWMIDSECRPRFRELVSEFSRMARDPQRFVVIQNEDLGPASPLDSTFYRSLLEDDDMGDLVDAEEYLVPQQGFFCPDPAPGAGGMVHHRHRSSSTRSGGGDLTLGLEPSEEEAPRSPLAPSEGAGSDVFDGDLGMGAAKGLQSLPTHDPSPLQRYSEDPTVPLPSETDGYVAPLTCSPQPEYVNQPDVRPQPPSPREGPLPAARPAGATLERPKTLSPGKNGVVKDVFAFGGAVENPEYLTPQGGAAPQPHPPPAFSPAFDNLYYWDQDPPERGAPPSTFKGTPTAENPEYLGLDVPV
# [10] = molecular target: Ribosomal protein S6 kinase alpha-3 (Homo sapiens) (UniProt P51812); assay: Inhibition of human Rsk2 assessed as residual activity at 1 uM relative to control
# Sequence of Ribosomal protein S6 kinase alpha-3 (Homo sapiens) (P51812 whole entry): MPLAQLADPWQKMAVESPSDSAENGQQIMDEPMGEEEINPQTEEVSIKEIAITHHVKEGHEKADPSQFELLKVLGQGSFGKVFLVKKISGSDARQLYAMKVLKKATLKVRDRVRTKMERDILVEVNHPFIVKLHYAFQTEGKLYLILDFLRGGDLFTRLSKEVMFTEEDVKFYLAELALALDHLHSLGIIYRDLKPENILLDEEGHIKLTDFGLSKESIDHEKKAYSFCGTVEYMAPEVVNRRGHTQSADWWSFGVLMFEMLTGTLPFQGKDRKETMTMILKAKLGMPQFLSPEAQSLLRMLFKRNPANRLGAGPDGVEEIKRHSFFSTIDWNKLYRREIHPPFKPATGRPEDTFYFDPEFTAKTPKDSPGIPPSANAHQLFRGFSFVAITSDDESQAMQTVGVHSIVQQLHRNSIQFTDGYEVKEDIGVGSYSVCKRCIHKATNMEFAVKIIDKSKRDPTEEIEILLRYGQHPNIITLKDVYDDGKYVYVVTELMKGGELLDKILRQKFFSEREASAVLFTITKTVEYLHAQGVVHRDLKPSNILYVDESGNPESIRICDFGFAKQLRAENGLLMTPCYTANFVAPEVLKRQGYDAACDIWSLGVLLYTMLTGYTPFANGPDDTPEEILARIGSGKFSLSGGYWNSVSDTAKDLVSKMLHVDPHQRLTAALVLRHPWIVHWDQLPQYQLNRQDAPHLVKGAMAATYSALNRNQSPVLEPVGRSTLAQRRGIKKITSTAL
# [11] = molecular target: Serine/threonine-protein kinase Chk2 (Homo sapiens) (UniProt O96017); assay: Inhibition of human CHK2 assessed as residual activity at 1 uM relative to control
# [12] = molecular target: Serine/threonine-protein kinase PAK 3 (Homo sapiens) (UniProt O75914); assay: Inhibition of human PAK3 assessed as residual activity at 1 uM relative to control
# [13] = molecular target: Serine/threonine-protein kinase TAO1 (Homo sapiens) (UniProt Q7L7X3); assay: Inhibition of human TAO1 assessed as residual activity at 1 uM relative to control
# [14] = molecular target: RAF proto-oncogene serine/threonine-protein kinase (Homo sapiens) (UniProt P04049); assay: Inhibition of RAF1 (unknown origin) assessed as residual activity at 1 uM relative to control
# Sequence of RAF proto-oncogene serine/threonine-protein kinase (Homo sapiens) (P04049 whole entry): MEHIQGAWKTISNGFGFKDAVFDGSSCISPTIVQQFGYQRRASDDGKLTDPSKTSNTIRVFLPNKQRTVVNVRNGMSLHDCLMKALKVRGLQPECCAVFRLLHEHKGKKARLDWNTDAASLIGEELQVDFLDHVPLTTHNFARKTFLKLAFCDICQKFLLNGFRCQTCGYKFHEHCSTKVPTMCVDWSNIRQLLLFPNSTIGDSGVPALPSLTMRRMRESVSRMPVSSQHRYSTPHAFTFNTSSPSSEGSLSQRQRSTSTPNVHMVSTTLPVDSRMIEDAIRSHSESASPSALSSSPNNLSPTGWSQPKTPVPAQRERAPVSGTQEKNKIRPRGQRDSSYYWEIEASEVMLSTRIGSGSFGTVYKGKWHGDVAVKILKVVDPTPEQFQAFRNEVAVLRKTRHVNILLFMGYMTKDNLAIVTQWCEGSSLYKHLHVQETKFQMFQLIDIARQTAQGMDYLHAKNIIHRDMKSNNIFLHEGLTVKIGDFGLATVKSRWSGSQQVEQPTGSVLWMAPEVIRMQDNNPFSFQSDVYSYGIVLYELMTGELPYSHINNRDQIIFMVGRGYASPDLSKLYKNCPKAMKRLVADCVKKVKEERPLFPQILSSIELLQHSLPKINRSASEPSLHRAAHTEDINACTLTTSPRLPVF
# [15] = molecular target: RAC-beta serine/threonine-protein kinase (Homo sapiens) (UniProt P31751); assay: Inhibition of human PKBbeta assessed as residual activity at 1 uM relative to control
# [16] = molecular target: Serine/threonine-protein kinase Nek6 (Homo sapiens) (UniProt Q9HC98); assay: Inhibition of human NEK6 assessed as residual activity at 1 uM relative to control
# MOLT-4 = assay: Antiproliferative activity against human MOLT4 cells after 3 days by sulforhodamine B assay; assay type: functional; settings: MOLT-4, 72 h
# How it was run: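 Tested in the NCI 60 cell line panel. GI50 is the concentration giving 50% inhibition of cell growth, and values are the mean of two series of tests.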
# [17] = molecular target: LIM domain kinase 1 (Homo sapiens) (UniProt P53667); assay: Inhibition of human LIMK1 assessed as residual activity at 1 uM relative to control
# [18] = molecular target: Protein-tyrosine kinase 2-beta (Homo sapiens) (UniProt Q14289); assay: Inhibition of human Pyk2 assessed as residual activity at 1 uM relative to control
# Homo sapiens = species on record: Homo sapiens; assay: Inhibition of S6K (unknown origin) assessed as residual activity at 10 uM relative to control
# [19] = molecular target: Serine/threonine-protein kinase mTOR (Homo sapiens) (UniProt P42345); assay: Inhibition of human mTOR assessed as residual activity at 1 uM relative to control
# [20] = molecular target: Mitogen-activated protein kinase kinase kinase 7 (Homo sapiens) (UniProt O43318); assay: Inhibition of human TAK1 assessed as residual activity at 1 uM relative to control
# [21] = molecular target: T1, Aurora kinase A (Homo sapiens) (UniProt O14965); assay: Inhibition of human Aurora-A assessed as residual activity at 1 uM relative to control
# T1 sequence (whole entry): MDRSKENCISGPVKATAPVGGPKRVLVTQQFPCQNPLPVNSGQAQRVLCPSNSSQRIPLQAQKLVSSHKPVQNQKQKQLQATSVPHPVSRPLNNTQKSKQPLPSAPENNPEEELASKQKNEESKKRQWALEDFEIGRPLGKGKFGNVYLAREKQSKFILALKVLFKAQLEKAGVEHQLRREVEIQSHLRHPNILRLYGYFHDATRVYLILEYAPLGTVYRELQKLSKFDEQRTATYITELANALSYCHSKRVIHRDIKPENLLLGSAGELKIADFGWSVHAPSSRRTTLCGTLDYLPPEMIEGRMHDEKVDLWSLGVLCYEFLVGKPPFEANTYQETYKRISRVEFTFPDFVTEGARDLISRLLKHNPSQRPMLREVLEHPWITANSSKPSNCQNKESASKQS
# [22] = molecular target: G protein-coupled receptor kinase 5 (Homo sapiens) (UniProt P34947); assay: Inhibition of human GRK5 assessed as residual activity at 1 uM relative to control
# Sequence of G protein-coupled receptor kinase 5 (Homo sapiens) (P34947 whole entry, looked up): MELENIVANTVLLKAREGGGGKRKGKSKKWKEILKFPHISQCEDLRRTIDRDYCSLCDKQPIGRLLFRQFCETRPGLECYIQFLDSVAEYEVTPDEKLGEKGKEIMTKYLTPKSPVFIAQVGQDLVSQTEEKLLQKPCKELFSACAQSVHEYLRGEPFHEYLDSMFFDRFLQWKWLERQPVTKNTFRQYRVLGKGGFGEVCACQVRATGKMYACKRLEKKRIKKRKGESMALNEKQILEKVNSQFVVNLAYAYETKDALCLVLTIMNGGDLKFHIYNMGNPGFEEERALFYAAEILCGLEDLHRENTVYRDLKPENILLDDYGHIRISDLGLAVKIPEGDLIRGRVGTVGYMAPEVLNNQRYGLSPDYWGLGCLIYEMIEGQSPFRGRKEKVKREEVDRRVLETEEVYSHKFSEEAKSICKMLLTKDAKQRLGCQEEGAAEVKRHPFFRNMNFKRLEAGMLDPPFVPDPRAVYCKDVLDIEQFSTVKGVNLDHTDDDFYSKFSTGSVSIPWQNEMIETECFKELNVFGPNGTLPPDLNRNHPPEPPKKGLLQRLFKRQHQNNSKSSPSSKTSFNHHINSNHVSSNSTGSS
# [23] = molecular target: Proto-oncogene tyrosine-protein kinase receptor Ret (Homo sapiens) (UniProt P07949); assay: Inhibition of human Ret assessed as residual activity at 1 uM relative to control
# [24] = molecular target: Serine/threonine-protein kinase PAK 4 (Homo sapiens) (UniProt O96013); assay: Inhibition of human PAK4 assessed as residual activity at 1 uM relative to control
# Sequence of Serine/threonine-protein kinase PAK 4 (Homo sapiens) (O96013 whole entry, looked up): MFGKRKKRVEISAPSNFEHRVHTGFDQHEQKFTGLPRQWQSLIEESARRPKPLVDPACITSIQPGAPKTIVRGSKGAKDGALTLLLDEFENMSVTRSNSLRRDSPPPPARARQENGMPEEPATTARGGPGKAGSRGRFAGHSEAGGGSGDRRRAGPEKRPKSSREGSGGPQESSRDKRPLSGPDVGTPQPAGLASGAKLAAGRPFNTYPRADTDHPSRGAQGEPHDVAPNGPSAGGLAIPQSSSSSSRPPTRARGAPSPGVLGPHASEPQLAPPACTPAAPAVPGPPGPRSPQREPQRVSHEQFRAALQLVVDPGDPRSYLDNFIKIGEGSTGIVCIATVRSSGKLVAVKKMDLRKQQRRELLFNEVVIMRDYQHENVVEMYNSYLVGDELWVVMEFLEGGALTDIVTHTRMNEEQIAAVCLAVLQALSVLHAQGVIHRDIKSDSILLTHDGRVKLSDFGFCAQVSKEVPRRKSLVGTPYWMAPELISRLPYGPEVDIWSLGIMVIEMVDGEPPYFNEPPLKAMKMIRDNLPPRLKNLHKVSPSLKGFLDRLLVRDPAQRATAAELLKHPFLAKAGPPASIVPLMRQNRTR
# [25] = molecular target: Serine/threonine-protein kinase B-raf (Homo sapiens) (UniProt P15056); assay: Inhibition of wild type B-RAF (unknown origin) assessed as residual activity at 1 uM relative to control
# [26] = molecular target: Casein kinase II (Homo sapiens) (UniProt P67870+P68400+P19784); assay: Inhibition of CK2-mediated Wnt signaling in human MCF7 cells assessed as reduction of beta-catenin level at 1 uM after 15 mins by Western blot analysis; assay type: cell-based
# How it was run: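 MCF7 cells were grown at 37 °C and 5% CO2 in DMEM with 10% heat-inactivated FBS and penicillin/streptomycin. Cells were exposed to 1 µM for the indicated times, with DMSO as the untreated control. Extracts were made in urea lysis buffer, and 20–40 µg protein was run on 10% SDS–PAGE. Blots were probed with primary antibodies (1:1000, overnight, 4 °C) and read by ECL, with β-actin as loading control.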
structure (smiles),measurement,setting,value
O=C1Nc2ncccc2/C1=C1/Nc2ncccc2C1=O,Activity,[1],67%
same,Activity,[2],110%
same,Activity,[3],108%
same,Activity,[4],113%
same,Activity,[5],122%
same,Activity,[6],80%
same,Activity,[7],110%
same,Activity,[8],79%
same,Activity,[9],99%
same,Activity,[10],94%
same,Activity,[11],120%
same,Activity,[12],111%
same,Activity,[13],98%
same,Activity,[14],97%
same,Activity,[15],87%
same,Activity,[16],61%
same,GI50,MOLT-4,3.32 µM
same,Activity,[17],80%
same,Activity,[18],119%
same,Activity,Homo sapiens,99%
same,Activity,[19],99%
same,Activity,[20],95%
same,Activity,[21],60%
same,Activity,[22],99%
same,Activity,[23],107%
same,Activity,[24],108%
same,Activity,[25],80%
same,inhibition,[26],Active
